According to ChEMBL document CHEMBL3407473, “5'-(N-aminoacyl)-sulfonamido-5'-deoxyadenosine: attempts for a stable alternative for aminoacyl-sulfamoyl adenosines as aaRS inhibitors” (2015):
Converted amounts (≈) assume the structure as drawn. The source made the active and inactive calls. The rule behind the calls is not given here.

Columns and labels:
Escherichia coli [1] = experiment: Antimicrobial activity against wild-type Escherichia coli after 18 hrs by broth dilution method; format: functional
Procedure, shortened: (§1)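 Strains grown overnight in LB, then subcultured the next day in fresh LB. Compounds serially diluted in LB in 96-well plates with cell suspension. Growth read as optical density. Highest concentration tested […], as printed. Broth dilution run in triplicate. MIC50 taken from the OD readings.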

Candida albicans = experiment: Antimicrobial activity against Candida albicans CO11 after 18 hrs by broth dilution method; format: functional; conditions: CO11, 18 h; procedure, shortened: as §1
Micrococcus luteus = experiment: Antimicrobial activity against Sarcina lutea ATCC 9341 after 18 hrs by broth dilution method; format: functional; conditions: ATCC 9341, 18 h; procedure, shortened: as §1
Staphylococcus aureus = experiment: Antimicrobial activity against Staphylococcus aureus ATCC 6538 after 18 hrs by broth dilution method; format: functional; conditions: ATCC 6538, 18 h; procedure, shortened: as §1
Escherichia coli [2] = experiment: Inhibition of aminoacyl tRNA synthetase in wild-type Escherichia coli S30 cell extract asessed as inhibition of [14C]-radiolabeled aminoacid incorporation at 50 uM after 5 mins by liquid scintillation counting analysis
Procedure, shortened: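 Inhibitor incubated with 3 L E. coli wt S30 extract, as printed. Aminoacylation mix: Tris.HCl 30 mM pH 8.0, DTT 1 mM, bulk E. coli tRNA 5 g/l, ATP 3 mM, KCl 30 mM, MgCl2 8 mM, 14C-labelled amino acid 40 M (200 mCi/mmol), units as printed. Samples spotted on papers, washed with cold 10% TCA then acetone, dried. Radioactivity read by scintillation counting.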

| Structure (SMILES) | MIC50 (Escherichia coli [1]) [µM] | MIC50 (Candida albicans) [µM] | MIC50 (Micrococcus luteus) [µM] | MIC50 (Staphylococcus aureus) [µM] | inhibition (Escherichia coli [2]) |
| --- | --- | --- | --- | --- | --- |
| Nc1ncnc2c1ncn2[C@@H]1O[C@H](CS(=O)(=O)NC(=O)[C@@H](N)CO)[C@@H](O)[C@H]1O | > 100 | > 100 | > 100 | > 100 | – |
| Nc1ncnc2c1ncn2[C@@H]1O[C@H](CS(=O)(=O)NC(=O)[C@@H](N)Cc2ccc(O)cc2)[C@@H](O)[C@H]1O | > 100 | > 100 | > 100 | > 100 | – |
| NCC(=O)NS(=O)(=O)C[C@H]1O[C@@H](n2cnc3c(N)ncnc32)[C@H](O)[C@@H]1O | > 100 | > 100 | > 100 | > 100 | – |
| CC[C@H](C)[C@H](N)C(=O)NS(=O)(=O)C[C@H]1O[C@@H](n2cnc3c(N)ncnc32)[C@H](O)[C@@H]1O | > 100 | > 100 | > 100 | > 100 | – |

Second part, the compound after the results:

| MIC50 (Escherichia coli [1]) [µM] | MIC50 (Candida albicans) [µM] | MIC50 (Micrococcus luteus) [µM] | MIC50 (Staphylococcus aureus) [µM] | inhibition (Escherichia coli [2]) | Structure (SMILES) |
| --- | --- | --- | --- | --- | --- |
| 50 (≈ 22.3 µg/mL) | > 100 | > 100 | > 100 | Active | Nc1ncnc2c1ncn2[C@@H]1O[C@H](CS(=O)(=O)NC(=O)[C@@H](N)CC(=O)O)[C@@H](O)[C@H]1O |
| > 100 | > 100 | > 100 | > 100 | – | CC(C)C[C@H](N)C(=O)NS(=O)(=O)C[C@H]1O[C@@H](n2cnc3c(N)ncnc32)[C@H](O)[C@@H]1O |
